Data: ChEMBL document CHEMBL1151968, “Ceramide and cerebrosides from the octocoral Sarcophyton ehrenbergi” (2009)
Active and inactive are the calls of the source. The calls are words filed in the database; no cut-off is given here.

Tests used:
[1] = system: Salmonella enterica subsp. enterica; test: Antibacterial activity against Salmonella enteritidis ATCC 13076 at […]; format: functional, organism-based; settings: Salmonella enterica subsp. enterica serovar Enteritidis
Summary of the method: (§1)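 Agar-overlay disk diffusion. Strains grown in LB broth 24 h at 37 °C; 0.3 mL broth culture in 2.7 mL LB soft agar (0.7%) poured over LB hard agar (1.5%). 8 mm paper disks loaded with 10 μL of 2 μg/μL sample; ampicillin (5 μg/μL) positive control, solvent negative control. Plates incubated 37 °C, 24 h, then inhibition assessed.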

RAW264.7 [2] = test: Antiinflammatory activity in mouse RAW264.7 cells assessed as reduction of LPS-induced iNOS protein level at 10 uM by immunoblot analysis relative to control; format: functional; set-up: scale not given: the % may be the effect or the level left
Summary of the method: (§2)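 Murine RAW 264.7 macrophages stimulated with E. coli LPS (0.01 μg/mL) for 16 h with or without sample (10 μM). Lysates from cells washed in ice-cold PBS; equal protein run on SDS-PAGE, transferred to PVDF, probed with anti-iNOS or anti-COX-2 (1:1000, 180 min); β-actin blotted. Band intensity expressed relative to LPS-alone group (100%); mean ± SEM, n = 5.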

RAW264.7 [3] = test: Antiinflammatory activity in mouse RAW264.7 cells assessed as reduction of LPS-induced COX2 protein level at 10 uM by immunoblot analysis relative to control; format: functional; summary of the method: as §2
Shigella sonnei = test: Antibacterial activity against Shigella sonnei ATCC 11060 at […]; format: functional, organism-based; summary of the method: as §1
Klebsiella aerogenes = test: Antibacterial activity against Enterobacter aerogenes ATCC 13048 at […]; format: functional, organism-based; summary of the method: as §1
Serratia marcescens = test: Antibacterial activity against Serratia marcescens ATCC 25419 at […]; format: functional, organism-based; summary of the method: as §1

CCCCCCCCCCCCCCCCCC[C@@H](O)C(=O)N[C@@H](CO[C@@H]1O[C@H](CO)[C@@H](O)[C@H](O)[C@H]1O)[C@H](O)/C=C/CC/C=C(\C)CCCCCCCCC
Activity [1]: inactive | Activity (RAW264.7 [2]): 25.8% | Activity (RAW264.7 [3]): inactive | Activity (Shigella sonnei): inactive | Activity (Klebsiella aerogenes): inactive | Activity (Serratia marcescens): inactive

CCCCCCCCCCCCCCCCCCCC[C@@H](O)C(=O)N[C@@H](CO[C@@H]1O[C@H](CO)[C@@H](O)[C@H](O)[C@H]1O)[C@H](O)/C=C/CC/C=C(\C)CCCCCCCCC
Activity [1]: inactive | Activity (Shigella sonnei): inactive | Activity (Klebsiella aerogenes): inactive | Activity (Serratia marcescens): inactive

CCCCCCCCCCCCC/C=C/[C@@H](O)[C@H](CO)NC(C)=O
Activity [1]: inactive | Activity (RAW264.7 [2]): 46.9% | Activity (RAW264.7 [3]): 77.2% | Activity (Shigella sonnei): inactive | Activity (Klebsiella aerogenes): inactive | Activity (Serratia marcescens): inactive

CCCCCCC/C=C/C(C)=C/CC/C=C/[C@@H](O)[C@H](CO[C@H]1O[C@H](CO)[C@@H](O)[C@H](O)[C@H]1O)NC(=O)[C@H](O)/C=C/CCCCCCCCCCCCCC [SARCOEHRENOSIDE A]
Activity [1]: inactive | Activity (RAW264.7 [2]): 47.3% | Activity (RAW264.7 [3]): inactive | Activity (Shigella sonnei): inactive | Activity (Klebsiella aerogenes): inactive | Activity (Serratia marcescens): inactive

O=C(/C=C/c1ccc(O)c(O)c1)OCCc1ccccc1 [CAFFEIC ACID PHENETHYL ESTER]
Activity (RAW264.7 [2]): 1.5% | Activity (RAW264.7 [3]): 70.2%

CCCCCCCCCCCCCC[C@@H](O)C(=O)N[C@@H](CO[C@@H]1O[C@H](CO)[C@@H](O)[C@H](O)[C@H]1O)[C@H](O)/C=C/CC/C=C(\C)CCCCCCCCC
Activity [1]: inactive | Activity (RAW264.7 [2]): 20.3% | Activity (RAW264.7 [3]): 64.3% | Activity (Shigella sonnei): inactive | Activity (Klebsiella aerogenes): inactive | Activity (Serratia marcescens): inactive

CCCCCCCCCCCCCCCCCCC[C@@H](O)C(=O)N[C@@H](CO[C@@H]1O[C@H](CO)[C@@H](O)[C@H](O)[C@H]1O)[C@H](O)/C=C/CC/C=C(\C)CCCCCCCCC [SARCOEHRENOSIDE B]
Activity [1]: inactive | Activity (RAW264.7 [2]): 46.5% | Activity (RAW264.7 [3]): inactive | Activity (Shigella sonnei): inactive | Activity (Klebsiella aerogenes): inactive | Activity (Serratia marcescens): inactive
